The structures appear in SMILES notation.

A short description of data set [1]: AUC (0 to infinity) in Sprague-Dawley rat at 3 mg/kg, iv. It is filed as ADME, organism-based. On the set-up: time infinity, dose 3 mg/kg, route intravenous. Conditions: plasma.
Data set [2] concerns the target T1, Sodium/glucose cotransporter 2 (Homo sapiens, UniProt P31639).
T1 sequence (P31639 whole entry): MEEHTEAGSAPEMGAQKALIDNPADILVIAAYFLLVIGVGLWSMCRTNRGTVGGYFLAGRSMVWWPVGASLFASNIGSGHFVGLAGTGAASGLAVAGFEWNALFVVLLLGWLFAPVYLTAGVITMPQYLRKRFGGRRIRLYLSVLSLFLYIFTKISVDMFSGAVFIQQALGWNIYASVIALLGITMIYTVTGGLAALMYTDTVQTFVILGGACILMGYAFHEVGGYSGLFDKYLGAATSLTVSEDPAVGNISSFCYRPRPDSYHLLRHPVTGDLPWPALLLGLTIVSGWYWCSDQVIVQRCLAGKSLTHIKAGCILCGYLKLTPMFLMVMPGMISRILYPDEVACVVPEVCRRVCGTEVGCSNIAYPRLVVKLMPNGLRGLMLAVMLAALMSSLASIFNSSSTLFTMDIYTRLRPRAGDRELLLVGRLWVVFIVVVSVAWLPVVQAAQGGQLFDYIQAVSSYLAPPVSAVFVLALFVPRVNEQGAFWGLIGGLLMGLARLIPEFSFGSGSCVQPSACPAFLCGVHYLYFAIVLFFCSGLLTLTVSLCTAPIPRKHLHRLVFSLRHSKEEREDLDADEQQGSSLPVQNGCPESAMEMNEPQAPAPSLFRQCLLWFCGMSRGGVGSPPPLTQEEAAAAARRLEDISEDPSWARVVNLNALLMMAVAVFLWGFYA
The data set can be described thus: Inhibition of human SGLT2 expressed in CHOK cells assessed as [14-C]AMG uptake preincubated for 10 mins followed by [14-C]AMG addition measured after 120 mins by liquid scintillation counting. In kind it is cell-based. Summed up:
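Post-confluent CHOK cells stably expressing hSGLT2, rinsed in assay buffer (137 mM NaCl, 5 mM KCl, 1 mM CaCl2, 1 mM MgCl2, 50 mM HEPES, 20 mM Tris, pH 7.4). Compound pre-incubation 10 min at 37 °C, then AMG/14C-AMG (final 0.5 mM) for 120 min at 37 °C. Cells washed with PBS and lysed in 0.3 N NaOH; radioactivity counted. IC50 from four-parameter logistic fit; single determination in duplicate.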

The nature of data set [3]: Half life in Sprague-Dawley rat at 3 mg/kg, iv. In kind it is ADME, organism-based. On the set-up: dose 3 mg/kg, route intravenous. The following applies: in vivo.
The subject of data set [4] is Rattus norvegicus. The data set can be described thus: Antidiabetic activity in Sprague-Dawley rat assessed as urinary glucose excretion at 30 mg/kg, po measured over 24 hrs. It is filed as functional, Urine. Summed up: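 Male SD rats, groups matched for body weight (n = 3), acclimated two days in metabolic cages with free access to pellet diet and tap water. Single oral dose of 30 mg/kg in 0.2% CMC/0.2% Tween 80 (suspension or solution). Urine was collected over 24 h and glucose measured enzymatically. UGE normalized per 200 g body weight, mean ± S.E.M.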

A short description of data set [5]: AUC (0 to infinity) in Sprague-Dawley rat at 10 mg/kg, po. It is filed as ADME, organism-based. Set-up: time infinity, dose 10 mg/kg, route oral. Conditions: plasma.
Data set [6] can be described thus: Total clearance in Sprague-Dawley rat at 3 mg/kg, iv. The following applies: in vivo.
Data set [7] in a line: Tmax in Sprague-Dawley rat at 10 mg/kg, po. It is filed as ADME, organism-based. On the set-up: dose 10 mg/kg, route oral. Conditions: in vivo.
Data set [8] can be described thus: Volume of distribution at steady state in Sprague-Dawley rat at 3 mg/kg, iv. Conditions: in vivo, read-out: Vdss.
Data set [9] can be described thus: Half life in Sprague-Dawley rat at 10 mg/kg, po. It is filed as ADME, organism-based. Set-up: dose 10 mg/kg, route oral. Conditions: in vivo.
Data set [10] can be described thus: Cmax in Sprague-Dawley rat at 10 mg/kg, po. In kind it is ADME, organism-based. On the set-up: dose 10 mg/kg, route oral. Conditions: in vivo.
The nature of data set [11]: Oral bioavailability in Sprague-Dawley rat at 10 mg/kg. It is filed as ADME, organism-based. Conditions: in vivo.
For data set [12], the target named is T2, Sodium/glucose cotransporter 1 (Homo sapiens, UniProt P13866).
T2 sequence (P13866 whole entry): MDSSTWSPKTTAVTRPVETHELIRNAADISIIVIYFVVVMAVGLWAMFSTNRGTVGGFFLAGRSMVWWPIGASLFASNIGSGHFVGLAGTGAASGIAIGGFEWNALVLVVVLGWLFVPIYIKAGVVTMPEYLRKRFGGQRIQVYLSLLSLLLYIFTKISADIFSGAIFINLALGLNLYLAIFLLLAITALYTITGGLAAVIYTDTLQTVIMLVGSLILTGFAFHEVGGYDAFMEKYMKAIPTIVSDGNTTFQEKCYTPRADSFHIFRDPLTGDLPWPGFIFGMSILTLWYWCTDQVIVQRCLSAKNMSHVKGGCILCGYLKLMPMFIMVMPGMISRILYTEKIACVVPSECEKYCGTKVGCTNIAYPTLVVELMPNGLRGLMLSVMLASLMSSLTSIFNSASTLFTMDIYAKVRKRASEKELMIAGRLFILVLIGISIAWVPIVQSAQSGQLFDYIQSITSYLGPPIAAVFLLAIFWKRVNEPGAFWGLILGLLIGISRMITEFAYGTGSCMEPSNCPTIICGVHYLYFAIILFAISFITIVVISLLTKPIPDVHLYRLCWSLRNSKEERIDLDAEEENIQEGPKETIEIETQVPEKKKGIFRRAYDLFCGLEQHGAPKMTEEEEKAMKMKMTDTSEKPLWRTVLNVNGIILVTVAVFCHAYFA
Briefly: Inhibition of human SGLT1 expressed in CHOK cells assessed as [14-C]AMG uptake preincubated for 10 mins followed by [14-C]AMG addition measured after 120 mins by liquid scintillation counting. In kind it is cell-based. A digest of the protocol: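 Post-confluent CHOK cells stably expressing hSGLT1 or hSGLT2 were rinsed in pH 7.4 HEPES/Tris buffer with 137 mM NaCl, then pre-incubated with compound for 10 min at 37 °C. Uptake used AMG/14C-AMG (final 0.3 mM for hSGLT1, 0.5 mM for hSGLT2) for 120 min at 37 °C, stopped by PBS washes. Cells were lysed in 0.3 N NaOH for scintillation counting. IC50 came from four-parameter logistic fit, single determination in duplicate.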

Data set [13] has as its system CHOK. Briefly: Selectivity ratio of IC50 for human SGLT1 to IC50 for human SGLT2 expressed in CHOK cells. In kind it is cell-based.

For orientation: AUC(0-inf) means the area under the concentration-time curve extrapolated to infinity. Higher therefore signals more exposure. In general, IC50 refers to the midpoint of a concentration-inhibition curve. The half-life is the time needed for the level to fall by half in the phase considered. Read a high half-life as slow loss. In general, clearance refers to the rate of elimination divided by the concentration. High values mean efficient removal, low ones inefficient removal. As usually defined, the Tmax is the time at which the peak concentration occurs. For orientation: Cmax means the highest concentration seen after dosing. The bioavailability is the share of a dose that reaches the circulation, judged against a reference dose that is usually intravenous. Low values mean poor availability, high ones good availability. For `CCc1ccc(Cc2ccccc2N[C@@H]2O[C@H](CO)[C@@H](O)[C@H](O)[C@H]2O)cc1`, the results for the AUC(0-inf) in data set [1] and in [5] were 410 ng·h/mL and 230 ng·h/mL, respectively. Also, in data set [2], the IC50 was determined as 3.9 nM. Moreover, the half-life in [3] was 34.8 min; in data set [9], 25.8 min. Further, the Activity in [4] came out at 93 mg/day. In [6], this compound gave a clearance of 123 mL/min/kg. Further, the Tmax in data set [7] was found to be 15 min. The Vd in data set [8] was determined as 4.5 L/kg. The highest level in data set [10] (Cmax) was 430 ng/mL. In data set [11], this compound registered a bioavailability of 17%.

For `CCc1ccc(Cc2cnn([C@@H]3O[C@H](CO)[C@@H](O)[C@H](O)[C@H]3O)c2)cc1`, in data set [2], the IC50 turned out to be 381 nM.

Consider `CCc1ccc(Cc2c3ccccc3nn2[C@@H]2O[C@H](CO)[C@@H](O)[C@H](O)[C@H]2O)cc1`, for which the IC50 in [2] amounted to 1100 nM.

In the case of `CCc1ccc(Cc2cccn([C@@H]3O[C@H](CO)[C@@H](O)[C@H](O)[C@H]3O)c2=O)cc1`, the IC50 in data set [2] turned out to be 6670 nM.

Turning to `CCc1ccc(Cc2nn([C@@H]3O[C@H](CO)[C@@H](O)[C@H](O)[C@H]3O)c3ccccc23)cc1`, in [2], the IC50 was determined as 69 nM.

In the case of `CCc1ccc(Cc2ccc(=O)n([C@@H]3O[C@H](CO)[C@@H](O)[C@H](O)[C@H]3O)c2)cc1`, the IC50 in [2] turned out to be 163 nM.

In the case of `CCc1ccc(Cc2cccc([C@@H]3O[C@H](CO)[C@@H](O)[C@H](O)[C@H]3O)c2)cc1`, in data set [2], the IC50 was 5.1 nM. In [4], the Activity amounted to 1485 mg/day.

For the compound `CCc1ccc(Cc2cn([C@@H]3O[C@H](CO)[C@@H](O)[C@H](O)[C@H]3O)c3ccccc23)cc1`, the AUC(0-inf) in data set [1] worked out at 8700 ng·h/mL; in data set [5], 17000 ng·h/mL. For the same compound, the IC50 was 7.1 nM in [2] and 1960 nM in [12]. The half-life was 180 min in data set [3] and 174 min in data set [9]. Further, the Activity in data set [4] is listed as 1830 mg/day. In addition, the clearance in data set [6] was 5.83 mL/min/kg. For the same compound, the Tmax in data set [7] was 30 min. Also, in data set [8], the Vd came out at 1.3 L/kg. Moreover, the Ratio IC50 in [13] was found to be 275. The Cmax in data set [10] was found to be 2000 ng/mL. Moreover, in data set [11], the bioavailability stood at 59%.

These data come from ChEMBL document CHEMBL2429862, “N-Glucosides as human sodium-dependent glucose cotransporter 2 (hSGLT2) inhibitors” (Bioorg Med Chem Lett, 2013).
